Measurements taken from ChEMBL document CHEMBL1148748, “Synthesis of specific bivalent probes that functionally interact with 5-HT(4) receptor dimers” (J Med Chem, 2007).

Columns and labels:
[1] = target: T1, 5-hydroxytryptamine receptor 4 (Homo sapiens, UniProt Q13639); assay: Agonist activity at human 5HT4e receptor expressed in C6 cells assessed as cAMP accumulation relative to 5HT; type: functional, cell-based; set-up: concentration or dose not given beside the values
In short: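 C6 glial cells stably expressing h5-HT4(e), serum-starved 4 h, preincubated 15 min with 5 mM theophylline plus 10 µM pargyline, then compound with or without 5-HT (1 µM) 15 min at 37 °C; stopped with ice-cold 20% perchloric acid, neutralized; cAMP by radioimmunoassay; expressed as % of 5-HT response; two experiments in triplicate.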

[2] = target: T1, 5-hydroxytryptamine receptor 4; assay: Displacement of [3H]GR-113808 from human 5HT4e receptor expressed in C6 cells; type: cell-based
[3] = target: T1, 5-hydroxytryptamine receptor 4; assay: Activity at 5HT4 receptor fused with RLuc and YFP fusion proteins expressed in CHO cells by BRET dimerization assay relative to control; type: functional, cell-based; set-up: concentration or dose not given beside the values
In short: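 CHO cells transiently cotransfected (Jet-PEI, 8 µg DNA per 100 mm dish) with C-terminal 5-HT4R-RLuc and 5-HT4R-YFP at equimolar amounts; membrane preparations incubated with ligand (1 µM, or dose-response) at 25 °C; coelenterazine h 5 µM final; 530/485 nm emission ratio minus RLuc-alone ratio gives BRET, in mBU; % of control; three experiments in duplicate.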

[4] = target: T1, 5-hydroxytryptamine receptor 4; assay: Binding affinity to Rluc fused 5HT4 receptor expressed in CHO cells; type: cell-based
[5] = target: T1, 5-hydroxytryptamine receptor 4; assay: Binding affinity to YFP fused 5HT4 receptor expressed in CHO cells; type: cell-based

T1 sequence (Q13639 whole entry): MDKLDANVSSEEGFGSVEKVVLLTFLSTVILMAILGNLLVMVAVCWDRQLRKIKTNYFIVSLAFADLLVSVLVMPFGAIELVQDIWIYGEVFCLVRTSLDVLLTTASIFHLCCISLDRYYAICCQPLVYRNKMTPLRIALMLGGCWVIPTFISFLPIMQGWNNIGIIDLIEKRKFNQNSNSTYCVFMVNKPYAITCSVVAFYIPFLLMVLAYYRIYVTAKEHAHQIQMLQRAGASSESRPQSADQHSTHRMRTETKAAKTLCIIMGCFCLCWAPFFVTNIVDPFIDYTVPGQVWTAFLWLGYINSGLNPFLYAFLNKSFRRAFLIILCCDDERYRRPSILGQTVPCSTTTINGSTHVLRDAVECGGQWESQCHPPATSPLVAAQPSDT

| SMILES | Activity [1] [%] | Ki [2] [nM] | Activity [3] [%] | Ki [4] [nM] | Ki [5] [nM] |
| --- | --- | --- | --- | --- | --- |
| COc1cc(N)c(Cl)cc1C(=O)OCCN1CCC(NC(=O)CCCN(CCCc2ccc(CCCN(CCCC(=O)NC3CCN(CCOC(=O)c4cc(Cl)c(N)cc4OC)CC3)C(=O)OC(C)(C)C)cc2)C(=O)OC(C)(C)C)CC1 | 21 | 12 | 118 | 10 | 10 |
| COc1cc(N)c(Cl)cc1C(=O)OCCN1CCC(CNC(=O)CCCN(CC#Cc2cccc(C#CCN(CCCC(=O)NCC3CCN(CCOC(=O)c4cc(Cl)c(N)cc4OC)CC3)C(=O)OC(C)(C)C)c2)C(=O)OC(C)(C)C)CC1 | 6 | 40 | 108 | – | – |
| COc1cc(N)c(Cl)cc1C(=O)OCCN1CCC(CNC(=O)CCCN(CCCc2ccc(CCCN(CCCC(=O)NCC3CCN(CCOC(=O)c4cc(Cl)c(N)cc4OC)CC3)C(=O)OC(C)(C)C)cc2)C(=O)OC(C)(C)C)CC1 | 9 | 15 | 115 | – | – |
| COc1cc(N)c(Cl)cc1C(=O)OCCN1CCC(NC(=O)CCCCCCCCCCNC(=O)C2CCN(CCOC(=O)c3cc(Cl)c(N)cc3OC)CC2)CC1 | 5 | – | 110 | – | – |
| COc1cc(N)c(Cl)cc1C(=O)OCCN1CCC(CCNC(=O)CCCCCCCCCCC(=O)NCCC2CCN(CCOC(=O)c3cc(Cl)c(N)cc3OC)CC2)CC1 | 6 | 9 | 108 | – | – |
| COc1cc(N)c(Cl)cc1C(=O)OCCN1CCCCC1 | 45 | – | 101 | – | – |
| COc1cc(N)c(Cl)cc1C(=O)OCCN1CCC(NC(=O)CCCN(CCCc2ccc(CCCN(CCCC(=O)NC3CCCCC3)C(=O)OC(C)(C)C)cc2)C(=O)OC(C)(C)C)CC1 | 17 | 34 | 105 | – | – |
| COc1cc(N)c(Cl)cc1C(=O)OCCN1CCC(NC(=O)CCCCCCCCCCNc2nc(NCCCCCCCCCCC(=O)NC3CCN(CCOC(=O)c4cc(Cl)c(N)cc4OC)CC3)nc(NCc3ccccc3)n2)CC1 | 12 | – | 114 | – | – |
| COc1cc(N)c(Cl)cc1C(=O)OCCN1CCC(CNC(=O)CCCN(CCCc2cccc(CCCN(CCCC(=O)NCC3CCN(CCOC(=O)c4cc(Cl)c(N)cc4OC)CC3)C(=O)OC(C)(C)C)c2)C(=O)OC(C)(C)C)CC1 | 5 | 23 | 108 | – | – |
| COc1cc(N)c(Cl)cc1C(=O)OCCN1CCC(CNC(=O)CCCN(CC#Cc2ccc(C#CCN(CCCC(=O)NCC3CCN(CCOC(=O)c4cc(Cl)c(N)cc4OC)CC3)C(=O)OC(C)(C)C)cc2)C(=O)OC(C)(C)C)CC1 | 1 | 25 | 115 | – | – |
| COc1cc(N)c(Cl)cc1C(=O)OCCN1CCC(CNC(=O)CN(CC#Cc2ccc(C#CCN(CC(=O)NCC3CCN(CCOC(=O)c4cc(Cl)c(N)cc4OC)CC3)C(=O)OC(C)(C)C)cc2)C(=O)OC(C)(C)C)CC1 | 49 | 44 | 107 | – | – |
| Cn1cc(C(=O)OCC2CCN(CCNS(C)(=O)=O)CC2)c2ccccc21 | 1 | – | 99 | – | 0.7 |
| COc1cc(N)c(Cl)cc1C(=O)OCCN1CCC(CNC(=O)CN(CCCc2ccc(CCCN(CC(=O)NCC3CCN(CCOC(=O)c4cc(Cl)c(N)cc4OC)CC3)C(=O)OC(C)(C)C)cc2)C(=O)OC(C)(C)C)CC1 | 18 | 19 | 114 | – | – |
| COc1cc(N)c(Cl)cc1C(=O)OCCN1CCC(NC(=O)CCCCCNC(=O)C2CCN(CCOC(=O)c3cc(Cl)c(N)cc3OC)CC2)CC1 | 46 | 7 | 108 | – | – |
| COc1cc(N)c(Cl)cc1C(=O)OCCN1CCC(NC(=O)CCCN(CC#Cc2cccc(C#CCN(CCCC(=O)NC3CCN(CCOC(=O)c4cc(Cl)c(N)cc4OC)CC3)C(=O)OC(C)(C)C)c2)C(=O)OC(C)(C)C)CC1 | 8 | 8 | 109 | – | – |
| COc1cc(N)c(Cl)cc1C(=O)OCCN1CCC(NC(=O)CCCCCCCCCCN(CCCCCCCCCCC(=O)NC2CCN(CCOC(=O)c3cc(Cl)c(N)cc3OC)CC2)CC(=O)NCC2CCNCC2)CC1 | 10 | – | 114 | – | – |
| COc1cc(N)c(Cl)cc1C(=O)OCCN1CCC(NC(=O)CCCN(CC#Cc2ccc(C#CCN(CCCC(=O)NC3CCN(CCOC(=O)c4cc(Cl)c(N)cc4OC)CC3)C(=O)OC(C)(C)C)cc2)C(=O)OC(C)(C)C)CC1 | 35 | 18 | 106 | – | – |
